Data published in ChEMBL document CHEMBL4387752, “Identification of substituted benzothiazole sulfones as potent and selective inhibitors of endothelial lipase” (Bioorg Med Chem Lett, 2019).

Experiments:
[1] = Metabolic stability in Balb/c mouse liver microsomes assessed as parent compound remaining at 0.5 uM measured after 10 mins; format: ADME, Microsome; settings: read-out: Stability
How it was run: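 Test compound at 0.5 μM was incubated for 10 min with mouse liver microsomes. The read-out is the percentage of parent remaining.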

Endothelial lipase [2] = target: T1, Endothelial lipase (Homo sapiens, UniProt Q9Y5X9); assay: Inhibition of human endothelial lipase derived from human HT1080 cell conditioned media using PED-A1 as substrate incubated for 20 mins and measured every 20 secs for 10 mins by FRET assay
T1 sequence (Q9Y5X9 whole entry): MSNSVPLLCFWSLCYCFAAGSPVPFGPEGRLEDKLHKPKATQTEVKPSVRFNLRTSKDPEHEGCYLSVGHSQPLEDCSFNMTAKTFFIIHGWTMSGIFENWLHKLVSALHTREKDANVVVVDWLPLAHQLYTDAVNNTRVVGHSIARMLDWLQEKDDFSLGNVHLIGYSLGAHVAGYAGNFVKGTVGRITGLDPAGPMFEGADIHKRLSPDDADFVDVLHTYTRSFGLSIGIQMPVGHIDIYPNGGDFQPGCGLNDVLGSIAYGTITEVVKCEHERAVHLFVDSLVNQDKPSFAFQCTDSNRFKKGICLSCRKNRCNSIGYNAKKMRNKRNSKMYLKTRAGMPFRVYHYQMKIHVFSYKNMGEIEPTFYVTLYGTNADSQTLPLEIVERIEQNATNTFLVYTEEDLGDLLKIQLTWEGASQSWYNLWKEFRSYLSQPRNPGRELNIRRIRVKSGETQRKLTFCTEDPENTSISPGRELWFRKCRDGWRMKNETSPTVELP
How it was run: (§1)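 IC50s were calculated from mean inhibition values of duplicate determinations.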

[3] = target: T2, Hepatic triacylglycerol lipase (Homo sapiens, UniProt P11150); assay: Inhibition of human hepatic lipase expressed in African green monkey COS7 cells using PED-A1 as substrate incubated for 20 mins and measured every 20 secs for 10 mins by FRET assay; format: cell-based; how it was run: as §1
T2 sequence (P11150 whole entry): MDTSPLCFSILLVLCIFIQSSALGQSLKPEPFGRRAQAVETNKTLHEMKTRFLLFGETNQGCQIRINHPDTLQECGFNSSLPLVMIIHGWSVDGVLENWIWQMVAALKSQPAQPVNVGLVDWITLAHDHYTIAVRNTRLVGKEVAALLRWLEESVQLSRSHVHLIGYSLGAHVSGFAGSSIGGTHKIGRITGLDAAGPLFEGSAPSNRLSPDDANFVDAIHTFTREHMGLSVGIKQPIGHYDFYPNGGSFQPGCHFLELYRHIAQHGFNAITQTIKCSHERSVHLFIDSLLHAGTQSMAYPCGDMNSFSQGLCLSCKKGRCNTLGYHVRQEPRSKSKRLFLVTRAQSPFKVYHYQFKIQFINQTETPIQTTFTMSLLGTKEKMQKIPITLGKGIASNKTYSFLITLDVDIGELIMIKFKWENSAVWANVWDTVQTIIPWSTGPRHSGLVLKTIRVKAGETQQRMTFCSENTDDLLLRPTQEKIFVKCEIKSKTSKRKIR

[4] = Permeability of compound at pH 7.4 by PAMPA; format: ADME; settings: read-out: permeability
How it was run: (§2)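 Permeability was measured by parallel artificial membrane permeability assay (PAMPA) at pH 5.5 and pH 7.4. Values are reported in nm/s.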

Endothelial lipase [5] = target: T3, Endothelial lipase (Mus musculus, UniProt Q9WVG5); assay: Inhibition of mouse endothelial lipase expressed in HEK293F cells using D31-POPC-HDL as substrate incubated for 2 hrs in presence of mouse plasma by LC/MS analysis
T3 sequence (Q9WVG5 whole entry): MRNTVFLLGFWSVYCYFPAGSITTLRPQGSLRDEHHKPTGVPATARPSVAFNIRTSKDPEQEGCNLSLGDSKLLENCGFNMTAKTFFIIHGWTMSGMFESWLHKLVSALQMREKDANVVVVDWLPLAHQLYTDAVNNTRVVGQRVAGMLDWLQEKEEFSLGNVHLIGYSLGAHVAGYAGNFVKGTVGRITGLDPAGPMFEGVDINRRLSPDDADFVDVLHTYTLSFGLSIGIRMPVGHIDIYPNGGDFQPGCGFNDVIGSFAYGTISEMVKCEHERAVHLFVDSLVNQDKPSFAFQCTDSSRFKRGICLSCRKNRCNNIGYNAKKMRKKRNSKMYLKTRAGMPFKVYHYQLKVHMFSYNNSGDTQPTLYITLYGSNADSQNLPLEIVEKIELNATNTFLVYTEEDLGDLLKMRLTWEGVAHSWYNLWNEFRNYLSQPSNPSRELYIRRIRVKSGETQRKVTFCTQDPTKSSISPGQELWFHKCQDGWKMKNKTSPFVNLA
How it was run: (§3)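 IC50 values were derived from the means of duplicate inhibition measurements.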

[6] = Plasma concentration in Balb/c mouse at 10 mg/kg, po measured after 24 hrs; format: ADME, organism-based
How it was run: (§4)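 Oral PK in fasted male balb/c mice. Dosing vehicle was ethanol/PEG 400/water (10:60:30).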

[7] = Cmax in Balb/c mouse at 10 mg/kg, po; format: ADME, organism-based; set-up: dose 10 mg/kg, route oral; settings: in vivo; how it was run: as §4
[8] = Tmax in Balb/c mouse at 10 mg/kg, po; format: ADME, organism-based; settings: in vivo; how it was run: as §4
[9] = Total AUC in Balb/c mouse at 10 mg/kg, po measured after 24 hrs; format: ADME, organism-based; set-up: dose 10 mg/kg, time AUCmax, route oral; settings: in vivo; how it was run: as §4
[10] = Permeability of compound at pH 5.5 by PAMPA; format: ADME; settings: read-out: permeability; how it was run: as §2
[11] = Plasma concentration in Balb/c mouse at 10 mg/kg, po measured after 7 hrs; format: ADME, organism-based; how it was run: as §4
Homo sapiens = organism: Homo sapiens; assay: Selectivity index, ratio of IC50 for inhibition of human hepatic lipase expressed in African green monkey COS7 cells to IC50 for inhibition of human endothelial lipase derived from human HT1080 cell conditioned media; format: cell-based
Endothelial lipase [12] = target: T1, Endothelial lipase; assay: Inhibition of human endothelial lipase using D31-POPC-HDL as substrate incubated for 2 hrs in presence of human serum by LC/MS analysis; how it was run: as §3

| remaining at 10 min, 0.5 µM [1] | IC50 (Endothelial lipase [2]) | IC50 [3] | Papp [4] | IC50 (Endothelial lipase [5]) | concentration at 24 h [6] | Cmax [7] | Tmax [8] | AUC at 24 h [9] | Papp [10] | concentration at 7 h [11] | IC50 (Endothelial lipase [12]) | Compound | Ratio IC50 (Homo sapiens) |
| --- | --- | --- | --- | --- | --- | --- | --- | --- | --- | --- | --- | --- | --- |
| 91% | 10 nM | 15 nM | 36.8 ×10⁻⁶ cm/s | 100 to 210 nM | 130 nM | 3500 nM | 0.5 h | 14 µM·h | 36.5 ×10⁻⁶ cm/s | 430 nM | – | CS(=O)(=O)C(C(=O)NCCS(N)(=O)=O)c1nc2ccc(-c3ccccc3)cc2s1 (stereo not given) | – |
| 96% | 5 nM | 4400 nM | 7.8 ×10⁻⁶ cm/s | 200 nM | – | 30 nM | – | 0.05 µM·h | 1.7 ×10⁻⁶ cm/s | 1 nM | – | CS(=O)(=O)C(C(=O)NCCS(N)(=O)=O)c1nc2ccc(-c3ccc(F)nc3)cc2s1 (stereo not given) | – |
| 74% | 10 nM | – | – | 190 nM | 1 nM | 15 nM | 3 h | 0.1 µM·h | – | 4 nM | – | CS(=O)(=O)C(C(=O)NCCS(N)(=O)=O)c1nc2ccc(-c3cnn(CCN4CCOCC4)c3)cc2s1 (stereo not given) | – |
| – | 450 nM | 81 nM | – | – | – | – | – | – | – | – | – | CS(=O)(=O)C(C(=O)NCCNS(N)(=O)=O)c1nc2ccc(-c3ccccc3)cc2s1 (stereo not given) | – |
| – | – | 79 nM | – | 600 nM | – | – | – | – | – | – | 660 nM | O=C(CNC(=O)C(c1nc2ccc(-c3ccc(F)nc3)cc2s1)S(=O)(=O)CCC(F)(F)F)NC1CC1 (stereo not given) | 2.7 |
| – | – | 47 nM | – | – | – | – | – | – | – | – | – | CS(=O)(=O)C(C(=O)NCC(=O)NC1CC1)c1nc2ccc(-c3ccccc3)cc2s1 (stereo not given) | – |
